Screening results as filed in PubChem BioAssay.
Yeast superoxide – yeast age-related superoxide inhibition as caloric restriction mimetic | S. cerevisiae aged cells, superoxide DHE fluorescence; active compounds read low | superoxide response (% of plate mean), % at 10 µM | 330,000 compounds, 0.18% hits | AID 2690;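 active means superoxide response under a set limit, about three screen SD below normal, cut at about 65% in these data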;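 further: yeast aged for seven days with compound at 30 °C before DHE staining; 100% = average MFI of all compound-treated wells on the plate with controls excluded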
TRPC6 activator – activators of mouse TRPC6 channel; 310,000 compounds, 0.13% hits; B-score at 10 µM; AID 2550; HEK293-TRPC6 membrane potential dye fluorescence; active compounds read high; Q61143;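 active means B-score of the integrated fluorescence ratio above library mean plus 3 SD, and starting fluorescence ratio within library mean plus 5 SD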;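 further: higher score means more depolarization so channel activation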
TRPC4 PAM – TRPC4 (mouse) allosteric potentiation; HEK293 TRPC4beta/mu-opioid, DAMGO EC20, Fluo-4 Ca2+ flux; active compounds read high; B-score at 10 µM; 310,000 compounds, 0.42% hits; AID 2227;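 active means B-score of calcium response area above 5 SD of library B-scores, with initial fluorescence ratio within 5 SD of library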;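 further: B-score of integrated fluorescence ratio over time as area under calcium response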
TRPC4 act – opens the mouse TRPC4 cation channel; Q9QUQ5; HEK293 TRPC4beta/mu-opioid, Fluo4 calcium fluorescence; active compounds read high; B-score at 10 µM; 310,000 compounds, 0.49% hits; AID 2237;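 active means B-score above 5 SD of library B-scores, and initial fluorescence ratio not above library mean plus 5 SD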;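 further: positive B-score marks a calcium rise read as TRPC4 activation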
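system = HEK293 cells stably co-expressing mouse TRPC4beta and mu-opioid receptor | schedule = Fluo4 dye loading 45 min at room temperature, 110 s recording | measure = B-scored integrated calcium fluorescence ratio | signal = Fluo4 calcium-sensitive dye fluorescence, kinetic, 1 Hz baseline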
TRPC6 inh – mouse TRPC6 channel inhibition | Q61143 | B-score at 10 µM | 310,000 compounds, 1.1% hits | AID 2553 | HEK293-TRPC6, membrane potential dye, ACh-evoked depolarization; active compounds read low;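 active means B-score under library mean minus 3 SD, initial fluorescence not abnormally high, positive integrated signal ratio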;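 further: B-score derived from integrated fluorescence ratio over the kinetic read; more negative B-score means stronger inhibition of depolarization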
TRPC4 block – inhibitors of mouse TRPC4 channel | HEK293 TRPC4beta/mu-opioid, DAMGO-evoked Fluo4 calcium flux; active compounds read low | B-score at 10 µM | 300,000 compounds, 0.39% hits | AID 2247;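 active means B-score over 3 SD under the library average, no early fluorescence shift, positive overall ratio signal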
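Assay system: HEK293 cells with stable TRPC4beta plus mu-opioid receptor expression; Probe or stimulus: DAMGO in two steps, submaximal then maximal; Dosing: single-point compound dosing; Measured by: Fluo4 calcium-dye fluorescence, kinetic read; Read-out basis: B score from integrated Fluo4 fluorescence ratio.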
HEK293 MPD ctr – counter-screen for TRPC6 modulators: effect in parental HEK293 cells | 2,400 compounds, 51% hits | membrane potential dye fluorescence | membrane potential signal change, % at 10 µM | shares compounds with TRPC6 inh | AID 488924;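 active means membrane potential signal moves up or down beyond 5 SD from buffer-only wells, on both duplicate plates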
HEK293 MPD ctr 2 – parental HEK293 nonspecific activity of TRPC6 modulators, second screen | shares compounds with TRPC6 inh | membrane potential dye fluorescence; after compound, maximal acetylcholine stimulation | inhibition, % at 10 µM | 2,400 compounds, 14% hits | AID 488926;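 active means membrane potential signal drops by more than 5 SD from the mean control signal, in both duplicate plates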;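 further: plate controls were acetylcholine ECmax control wells for no effect and buffer only wells for full effect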
TRPC4 ctr mod – tests whether TRPC6 modulators also affect mouse TRPC4; shares compounds with TRPC6 inh; HEK293 TRPC4/mu-opioid, membrane potential fluorescence; percent change from control (negative = decrease, positive = increase), % at 10 µM; 2,400 compounds, 69% hits; AID 488927;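 active means membrane potential signal moved up or down beyond 5 SD of buffer control wells, in both duplicate plates, actives on both sides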;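 further: plate controls were assay buffer wells for no effect and DAMGO maximal-effect wells for full effect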
TRPC4/MOR inh 2 – mouse TRPC4 off-target activity of TRPC6 modulators, second screen; shares compounds with TRPC6 inh; HEK293 TRPC4/mu-opioid, membrane potential dye fluorescence; stimulated with maximal-effect DAMGO; inhibition, % at 10 µM; 2,400 compounds, 55% hits;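 active means drop in membrane potential signal beyond 5 SD of the control wells in both duplicate plates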;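 further: TRPC4 counter screen for TRPC6 hits run under conditions tuned for TRPC6 not TRPC4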
TRPC6 inh conf – confirmation of mouse TRPC6 inhibitors | shares compounds with TRPC6 inh | HEK293-TRPC6, membrane potential dye, ACh-evoked depolarization | inhibition, % at 10 µM | 3,300 compounds, 43% hits;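 active means fluorescence ratio falls more than 5 SD below the full-stimulation control mean, in both duplicate runs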;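 further: integrated fluorescence ratio of peak minus minimum over baseline after agonist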
TRPC6 act confirm – confirmation of mouse TRPC6 activators; shares compounds with TRPC6 inh; HEK293-TRPC6 membrane potential dye fluorescence, FDSS; activation, % at 10 µM; 2,800 compounds, 11% hits;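 active means ratio signal rise beyond 5 SD above unstimulated control wells' mean, seen in both duplicate runs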;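 further: plate controls were buffer EC0 wells for no effect and acetylcholine ECmax response for full effect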
Active calls of the source: *; i = inactive; . = no result shown; + = active, no number. Rows were chosen to be rich in hits. Some 2.3% of all compounds tested hit in one or more screens of this group.

SMILES | Yeast superoxide | TRPC6 activator | TRPC4 PAM | TRPC4 act | TRPC6 inh | TRPC4 block | HEK293 MPD ctr | HEK293 MPD ctr 2 | TRPC4 ctr mod | TRPC4/MOR inh 2 | TRPC6 inh conf | TRPC6 act confirm
COc1ccc(C)cc1-n1nnnc1SCC(=O)N1CCC(C(=O)Nc2nccs2)CC1 | 110.3 | i | i | i | i | i | . | . | . | . | . | .
CC1=NN(C(N)=S)C(=O)C1N=Nc1cccc([N+](=O)[O-])c1 (stereo not given) | 114.0 | i | i | i | -5.26* | i | i | i | i | i | i | i
Cc1ccc2c(Cl)c(C)c(N3CCCC3)nc2n1 | 102.3 | i | i | i | -5.71* | i | -243.5%* | 70.0%* | -40.5%* | 52.0%* | 54.0%* | i
COc1ccc(N(Cc2ccccc2)S(=O)(=O)c2cc(C(=O)O)ccc2Cl)cc1 | 98.0 | 24.9* | i | i | i | i | 189.5%* | i | 41.5%* | i | i | 148.5%*
CCN1C(=O)[C@H]2[C@H]3CN=C(SCc4ccccc4)N3[C@@](C)(C(=O)OC)[C@H]2C1=O | 107.5 | . | . | . | . | . | . | . | . | . | . | .
CCOc1ccc(N(C)c2ccc(/C=C3/SC(=S)NC3=O)cc2)cc1 | 99.6 | 18* | i | i | i | i | i | i | 81.5%* | i | i | i
COCCCn1c(SCC(=O)Nc2ccc(C(=O)OC)cc2)nc2ccccc2c1=O | 90.5 | i | i | i | i | i | . | . | . | . | . | .
Cc1ccc(OCC(=O)NNC(=O)c2cccnc2)cc1C | 107.3 | i | i | i | -5.71* | i | i | i | i | i | i | i
CN(C)CCCN(C(=O)c1ccco1)c1nc2ccc(Br)cc2s1 | 115.3 | i | i | i | -8.1* | i | -120.5%* | i | -34.0%* | 71.0%* | i | i
Oc1c(C2=NCCNC(C(F)(F)F)=C2)ccc2ccccc12 | . | i | i | i | -5.03* | i | -96.0%* | i | -21.5%* | 47.0%* | i | i
Cc1ccc2c(c1)C(=O)N(CCCCO)C2=O | 108.8 | i | i | i | i | i | . | . | . | . | . | .
O=C(OCCN1C(=O)c2cccc3c(N4CCOCC4)ccc(c23)C1=O)c1cccc(Cl)c1 | 88.4 | i | i | i | i | i | . | . | . | . | . | .
CNC(=O)c1sccc1SCc1ccc(Cl)cc1Cl | 102.7 | i | i | i | i | i | . | . | . | . | . | .
CCCCn1c(N)c(N(CC)C(=O)c2cc(OC)cc(OC)c2)c(=O)[nH]c1=O | 104.3 | i | i | i | i | i | . | . | . | . | . | .
Cc1ccc(SCCNC(=S)Nc2ccc(C)c(C)c2)cc1 | 95.4 | i | i | i | -5.66* | i | + | + | -266.5%* | 77.0%* | i | i
c1ccc(-c2nc(NCCCN3CCOCC3)c3ccccc3n2)cc1 | 88.3 | i | i | i | -11.3* | i | -168.0%* | i | -36.0%* | 68.0%* | 57.5%* | i
Cc1cccc(C)c1OCCCn1ccnc1 | 102.3 | i | i | i | i | i | . | . | . | . | . | .
O=C(Nc1ccccc1Oc1cccnc1)C1CCCN(C/C=C/c2ccc(F)cc2)C1 (stereo not given) | 105.9 | i | i | i | i | i | . | . | . | . | . | .
O=C(COc1ccc2ccccc2c1Br)N1CCCC1 | 97.5 | i | i | i | i | i | . | . | . | . | . | .
COc1ccc(-c2cc(C(=O)Nc3cc(C)on3)c3ccccc3n2)c(OC)c1 | 90.4 | i | i | i | i | i | . | . | . | . | . | .
CCOC(=O)C1CCN(C2=C(NS(=O)(=O)c3ccc(Cl)cc3)C(=O)c3ccccc3C2=O)CC1 | 178.8 | i | i | i | -6.1* | i | -77.5%* | i | -19.5%* | 69.0%* | 58.0%* | i
Brc1ccc(N/N=C(/N=Nc2nn[nH]n2)c2ccccc2)cc1 | 137.1 | i | i | i | -10.8* | -6* | -255.5%* | i | -44.0%* | 91.0%* | 65.0%* | i
NCCNc1cc(N2CCCC2)ccc1[N+](=O)[O-] | 93.2 | i | i | i | -6.33* | i | -164.5%* | i | -31.0%* | 70.0%* | 58.0%* | i
CCOC(=O)C(=Cc1ccc(-n2cncn2)cc1)C(=O)OCC | 104.2 | i | i | i | i | i | . | . | . | . | . | .
CC1(c2ccc(Cl)cc2)NC(=O)N(CC(=O)N2CCc3ccccc3C2)C1=O (stereo not given) | 132.1 | . | . | . | . | . | . | . | . | . | . | .
O=C(CSC1CC(=O)N(CC(c2ccccc2)c2ccccc2)C1=O)Nc1ccc(Cl)cc1 (stereo not given) | 105.4 | i | i | i | i | i | . | . | . | . | . | .
CCCCOc1ccc(S(=O)(=O)N2CCCCCC2)cc1 | 119.0 | i | i | i | -5.63* | i | i | i | i | i | 46.0%* | i
